Calls of active or inactive are those of the source. No cut-off for these calls is given here.
Experiments:
Mus musculus [1] = experiment: Toxicity in human MCF7 cells xenografted in NIH-3 mouse assessed as changed in body weight at 8 mg/kg, po for 29 days relative to control; assay type: organism-based; set-up: dose 8 mg/kg, route oral; conditions: in vivo, 696 h
Mus musculus [2] = experiment: Toxicity in human MCF7 cells xenografted in NIH-3 mouse assessed as changed in body weight at 16 mg/kg, po for 29 days relative to control; assay type: organism-based; set-up: dose 16 mg/kg, route oral; conditions: in vivo, 696 h
MCF7 [3] = experiment: Antiproliferative activity against human ER-negative MCF7 cells after 24 hrs by MTT assay; assay type: functional, cell-based; conditions: mcf7
MCF7 [4] = experiment: Cell cycle arrest in human […] cells assessed as accumulation at G2 phase at 7.5 uM by propidium iodide staining by FACS analysis (reference value: 10.96%); assay type: functional
Vero = experiment: Antiproliferative activity against african green monkey Vero cells after 24 hrs by MTT assay; assay type: functional, cell-based; conditions: Chlorocebus sabaeus
Procedure, shortened: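 MTT viability: cells seeded at 1×10^4 per well in DMEM with 10% FBS, left to adhere overnight, then serum-starved 4 h. Compounds were given at a range of doses, with 0.1% DMSO vehicle as control. EC50 was taken from dose-response curves spanning 100nM-50µM. Data are mean ± SEM from at least three independent experiments.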

in vitro = conditions: human, MCF10A cells versus
MCF7 [5] = experiment: Antitumor activity against human MCF7 cells xenografted in NIH-3 mouse assessed as increase in TUNEL positive cells at 16 mg/kg, po for 25 days relative to control; assay type: functional
[6] = target: Platelet-derived growth factor receptor beta (Homo sapiens) (UniProt P09619); experiment: Inhibition of PDGFRbeta (unknown origin) at 10 uM
Procedure, shortened: (§1)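 Cell-free kinase profiling was run as a standard 33P-ATP-based in vitro kinase assay.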

[7] = target: Proto-oncogene tyrosine-protein kinase Src (Homo sapiens) (UniProt P12931); experiment: Inhibition of cSRC (unknown origin) at 10 uM; procedure, shortened: as §1
[8] = target: RAF proto-oncogene serine/threonine-protein kinase (Homo sapiens) (UniProt P04049); experiment: Inhibition of c-RAF (unknown origin) at 10 uM; procedure, shortened: as §1
[9] = target: ETS domain-containing protein Elk-1 (Homo sapiens) (UniProt P19419); experiment: Inhibition of EGF-induced phosphorylated ELK1 in human MDA-MB-231 cells at 1 uM by ELISA; assay type: cell-based
[10] = target: Mitogen-activated protein kinase; ERK1/ERK2 (Homo sapiens) (UniProt P27361+P28482); experiment: Inhibition of EGF-induced ERK1/2 phosphorylation in human MCF7 cells at 1 uM by ELISA; assay type: cell-based
MDA-MB-231 [11] = experiment: Antiinvasion activity in human MDA-MB-231 cells assessed as inhibition of FBS-induced cell invaded to matrigel coated invasion chamber at 1 uM after 24 hrs by Transwell invasion assay; assay type: functional, cell-based
[12] = target: Phosphodiesterase 4 (Homo sapiens) (UniProt P27815+Q08499+Q07343+Q08493); experiment: Inhibition of PDE4 CAT (unknown origin) activity at 1 to 10 uM; assay type: protein assay
Procedure, shortened: (§2)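 Recombinant PDE isoform activity was read by fluorescence polarization. A binding reagent complexes with the nucleotide monophosphate that the phosphodiesterase generates from cAMP/cGMP, and this raises the polarization of the labelled substrate. Reference standards were PDE1A3 10µM IBMX, PDE2A3 1nM BAY 60-7550, PDE3CAT 1µM cilostazol, PDE4CAT rolipram, PDE5CAT 0.1µM sildenafil, PDE7A […], PDE8A1 10µM BRL-50481, PDE9A1 1µM SB 36216 and PDE11A1 dipyridamole.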

MCF7 [13] = experiment: Inhibition of EGF expression in human MCF7 cells at 5 uM by ELISA; assay type: functional, cell-based
[14] = target: Epidermal growth factor receptor (Homo sapiens) (UniProt P00533); experiment: Inhibition of EGFR (unknown origin) at 10 uM
MDA-MB-231 [15] = experiment: Antiproliferative activity against human […] cells assessed as absence of growth recovery treated > 5 uM for 24 hrs followed by maintained in drug free medium for 72 hrs by MTT assay; assay type: functional, cell-based
[16] = target: Dual 3',5'-cyclic-AMP and -GMP phosphodiesterase 11A (Homo sapiens) (UniProt Q9HCR9); experiment: Inhibition of PDE11A1 (unknown origin) activity at 1 to 10 uM; procedure, shortened: as §2
MDA-MB-231 [17] = experiment: Inhibition of cell migration in human MDA-MB-231 cells assessed as […] at 1 uM after 24 hrs by wound healing assay; assay type: functional, cell-based
[18] = target: Transforming growth factor beta-1 proprotein (Homo sapiens) (UniProt P01137); experiment: Inhibition of TGFbeta1 (unknown origin) at 10 uM
MCF7 [19] = experiment: Induction of apoptosis in human […] cells assessed as caspase 3 activation at 2.5 to 7.5 uM by Caspase-Glo assay; assay type: functional, cell-based
Procedure, shortened: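 Caspase-3 activity by Caspase-Glo 3 luminescent kit.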

MDA-MB-231 [20] = experiment: Induction of apoptosis in human […] cells assessed as caspase 3 activation at 2.5 to 7.5 uM by Caspase-Glo assay; assay type: functional, cell-based
Procedure, shortened: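 Caspase-8, -9 and -3 activities measured with Caspase-Glo 8, 9 and 3 kits; mean ± SEM from three independent experiments.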

[21] = target: cAMP and cAMP-inhibited cGMP 3',5'-cyclic phosphodiesterase 10A (Homo sapiens) (UniProt Q9Y233); experiment: Inhibition of PDE10A1 (unknown origin) activity at 1 to 10 uM
[22] = target: Platelet-derived growth factor receptor alpha (Homo sapiens) (UniProt P16234); experiment: Inhibition of PDGFRalpha (unknown origin) at 10 uM; procedure, shortened: as §1
MDA-MB-231 [23] = experiment: Inhibition of MTA expression in human MDA-MB-231 cells at 1 uM after 24 hrs by qPCR analysis; assay type: functional, cell-based
Procedure, shortened: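 MDA-MB-231 cells treated at 1µM. Transcript levels measured by qPCR with GAPDH as internal control.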

MCF7 [24] = experiment: Inhibition of INS expression in human MCF7 cells at 5 uM by ELISA; assay type: functional, cell-based

Chain of cAMP and cAMP-inhibited cGMP 3',5'-cyclic phosphodiesterase 10A (Homo sapiens) (Q9Y233 whole entry): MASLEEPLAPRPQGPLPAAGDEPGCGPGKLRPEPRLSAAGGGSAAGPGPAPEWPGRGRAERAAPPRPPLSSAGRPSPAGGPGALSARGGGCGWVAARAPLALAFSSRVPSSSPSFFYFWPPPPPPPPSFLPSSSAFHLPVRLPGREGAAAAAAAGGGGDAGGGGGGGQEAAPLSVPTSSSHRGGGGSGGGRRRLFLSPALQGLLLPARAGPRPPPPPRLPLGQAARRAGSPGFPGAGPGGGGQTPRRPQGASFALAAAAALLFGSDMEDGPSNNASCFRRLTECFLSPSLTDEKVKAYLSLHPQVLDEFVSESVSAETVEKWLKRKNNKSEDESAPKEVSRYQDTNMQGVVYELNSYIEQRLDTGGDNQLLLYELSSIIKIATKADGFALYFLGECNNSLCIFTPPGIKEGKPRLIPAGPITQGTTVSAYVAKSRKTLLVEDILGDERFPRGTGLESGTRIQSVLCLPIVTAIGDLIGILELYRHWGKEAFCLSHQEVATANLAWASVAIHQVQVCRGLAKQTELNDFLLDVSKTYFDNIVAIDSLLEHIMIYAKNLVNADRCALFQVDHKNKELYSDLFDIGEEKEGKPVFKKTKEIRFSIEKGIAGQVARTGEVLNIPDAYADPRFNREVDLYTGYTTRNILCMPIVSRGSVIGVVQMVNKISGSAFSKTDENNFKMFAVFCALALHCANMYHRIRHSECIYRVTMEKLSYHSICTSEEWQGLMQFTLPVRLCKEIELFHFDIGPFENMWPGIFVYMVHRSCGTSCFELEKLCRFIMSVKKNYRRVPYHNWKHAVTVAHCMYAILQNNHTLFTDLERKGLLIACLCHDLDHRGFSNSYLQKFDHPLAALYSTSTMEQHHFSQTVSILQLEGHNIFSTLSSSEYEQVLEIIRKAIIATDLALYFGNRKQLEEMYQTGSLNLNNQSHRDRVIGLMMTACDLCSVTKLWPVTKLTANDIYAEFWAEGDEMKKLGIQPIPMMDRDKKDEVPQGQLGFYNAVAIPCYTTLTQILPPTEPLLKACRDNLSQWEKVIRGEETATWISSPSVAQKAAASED
Chain of Platelet-derived growth factor receptor alpha (Homo sapiens) (P16234 whole entry): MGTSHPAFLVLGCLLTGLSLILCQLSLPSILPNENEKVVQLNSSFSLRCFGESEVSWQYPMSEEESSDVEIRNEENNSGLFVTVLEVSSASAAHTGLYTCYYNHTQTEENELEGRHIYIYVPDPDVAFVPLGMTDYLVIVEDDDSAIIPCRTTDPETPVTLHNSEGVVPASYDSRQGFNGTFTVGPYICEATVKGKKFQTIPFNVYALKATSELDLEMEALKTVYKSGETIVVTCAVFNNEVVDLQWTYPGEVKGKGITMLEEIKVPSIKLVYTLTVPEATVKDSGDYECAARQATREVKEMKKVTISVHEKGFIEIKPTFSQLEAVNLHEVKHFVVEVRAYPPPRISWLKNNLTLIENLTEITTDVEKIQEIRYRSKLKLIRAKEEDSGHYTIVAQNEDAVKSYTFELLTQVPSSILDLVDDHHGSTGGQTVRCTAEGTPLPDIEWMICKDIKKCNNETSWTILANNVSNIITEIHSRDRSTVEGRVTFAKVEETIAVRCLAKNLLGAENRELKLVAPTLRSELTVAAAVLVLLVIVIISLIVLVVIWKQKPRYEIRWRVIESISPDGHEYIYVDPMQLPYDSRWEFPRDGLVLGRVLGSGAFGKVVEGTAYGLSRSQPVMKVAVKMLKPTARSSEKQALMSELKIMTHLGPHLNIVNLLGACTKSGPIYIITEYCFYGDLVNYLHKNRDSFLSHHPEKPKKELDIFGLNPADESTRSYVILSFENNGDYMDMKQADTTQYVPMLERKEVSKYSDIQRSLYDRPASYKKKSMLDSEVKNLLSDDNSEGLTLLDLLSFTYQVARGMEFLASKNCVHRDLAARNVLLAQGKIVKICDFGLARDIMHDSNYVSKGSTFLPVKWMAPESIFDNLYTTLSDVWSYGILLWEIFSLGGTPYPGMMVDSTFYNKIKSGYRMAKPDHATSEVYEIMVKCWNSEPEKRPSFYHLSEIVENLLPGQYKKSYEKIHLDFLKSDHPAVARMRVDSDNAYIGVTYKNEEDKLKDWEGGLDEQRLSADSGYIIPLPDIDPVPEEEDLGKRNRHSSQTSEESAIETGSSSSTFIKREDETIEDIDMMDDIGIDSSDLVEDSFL
Chain of Proto-oncogene tyrosine-protein kinase Src (Homo sapiens) (P12931 2-536 limits assumed): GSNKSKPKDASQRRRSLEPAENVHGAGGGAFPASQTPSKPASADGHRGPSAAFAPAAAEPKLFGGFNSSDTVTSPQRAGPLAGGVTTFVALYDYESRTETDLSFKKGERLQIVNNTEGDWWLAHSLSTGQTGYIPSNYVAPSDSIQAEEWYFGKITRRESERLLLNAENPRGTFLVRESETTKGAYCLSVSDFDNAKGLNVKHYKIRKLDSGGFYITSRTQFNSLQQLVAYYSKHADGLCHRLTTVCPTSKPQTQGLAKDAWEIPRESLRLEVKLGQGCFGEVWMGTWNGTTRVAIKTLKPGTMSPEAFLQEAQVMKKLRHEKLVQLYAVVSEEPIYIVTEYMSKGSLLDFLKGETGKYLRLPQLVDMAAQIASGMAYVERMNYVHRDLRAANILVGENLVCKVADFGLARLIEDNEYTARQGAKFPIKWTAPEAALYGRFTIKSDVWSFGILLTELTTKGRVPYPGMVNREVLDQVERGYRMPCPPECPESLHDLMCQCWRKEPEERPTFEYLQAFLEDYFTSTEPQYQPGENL
Chain of Epidermal growth factor receptor (Homo sapiens) (P00533 whole entry): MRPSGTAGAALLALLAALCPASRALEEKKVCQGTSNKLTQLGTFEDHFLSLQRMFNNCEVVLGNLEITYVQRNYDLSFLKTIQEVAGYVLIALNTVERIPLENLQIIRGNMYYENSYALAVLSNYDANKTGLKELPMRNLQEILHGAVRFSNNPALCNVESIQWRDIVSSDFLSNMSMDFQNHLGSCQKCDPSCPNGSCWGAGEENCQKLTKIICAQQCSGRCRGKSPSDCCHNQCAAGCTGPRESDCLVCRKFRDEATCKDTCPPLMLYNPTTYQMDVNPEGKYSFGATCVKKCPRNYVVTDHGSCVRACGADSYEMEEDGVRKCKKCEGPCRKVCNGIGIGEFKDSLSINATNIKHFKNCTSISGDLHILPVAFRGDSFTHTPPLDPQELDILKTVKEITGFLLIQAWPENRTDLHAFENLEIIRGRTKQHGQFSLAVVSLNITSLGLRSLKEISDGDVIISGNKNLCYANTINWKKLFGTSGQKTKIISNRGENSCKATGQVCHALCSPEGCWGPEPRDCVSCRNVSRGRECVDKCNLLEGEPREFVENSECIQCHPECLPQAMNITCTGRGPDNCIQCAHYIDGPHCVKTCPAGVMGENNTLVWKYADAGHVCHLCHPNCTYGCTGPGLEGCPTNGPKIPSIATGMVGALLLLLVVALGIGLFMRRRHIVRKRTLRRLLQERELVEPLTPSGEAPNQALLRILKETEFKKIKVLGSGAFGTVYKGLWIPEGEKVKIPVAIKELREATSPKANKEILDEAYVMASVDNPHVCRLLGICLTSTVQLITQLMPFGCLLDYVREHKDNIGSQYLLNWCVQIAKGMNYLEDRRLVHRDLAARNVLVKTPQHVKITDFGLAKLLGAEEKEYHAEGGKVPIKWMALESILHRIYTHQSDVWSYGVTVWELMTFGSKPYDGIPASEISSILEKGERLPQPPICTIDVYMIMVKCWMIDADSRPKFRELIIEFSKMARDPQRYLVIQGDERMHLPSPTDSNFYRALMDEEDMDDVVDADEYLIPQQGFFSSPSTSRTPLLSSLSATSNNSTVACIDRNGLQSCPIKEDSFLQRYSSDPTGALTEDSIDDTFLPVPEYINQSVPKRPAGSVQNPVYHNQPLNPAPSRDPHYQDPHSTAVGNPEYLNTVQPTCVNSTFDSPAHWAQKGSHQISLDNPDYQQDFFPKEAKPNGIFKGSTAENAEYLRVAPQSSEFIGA
Chain of Dual 3',5'-cyclic-AMP and -GMP phosphodiesterase 11A (Homo sapiens) (Q9HCR9 whole entry, looked up): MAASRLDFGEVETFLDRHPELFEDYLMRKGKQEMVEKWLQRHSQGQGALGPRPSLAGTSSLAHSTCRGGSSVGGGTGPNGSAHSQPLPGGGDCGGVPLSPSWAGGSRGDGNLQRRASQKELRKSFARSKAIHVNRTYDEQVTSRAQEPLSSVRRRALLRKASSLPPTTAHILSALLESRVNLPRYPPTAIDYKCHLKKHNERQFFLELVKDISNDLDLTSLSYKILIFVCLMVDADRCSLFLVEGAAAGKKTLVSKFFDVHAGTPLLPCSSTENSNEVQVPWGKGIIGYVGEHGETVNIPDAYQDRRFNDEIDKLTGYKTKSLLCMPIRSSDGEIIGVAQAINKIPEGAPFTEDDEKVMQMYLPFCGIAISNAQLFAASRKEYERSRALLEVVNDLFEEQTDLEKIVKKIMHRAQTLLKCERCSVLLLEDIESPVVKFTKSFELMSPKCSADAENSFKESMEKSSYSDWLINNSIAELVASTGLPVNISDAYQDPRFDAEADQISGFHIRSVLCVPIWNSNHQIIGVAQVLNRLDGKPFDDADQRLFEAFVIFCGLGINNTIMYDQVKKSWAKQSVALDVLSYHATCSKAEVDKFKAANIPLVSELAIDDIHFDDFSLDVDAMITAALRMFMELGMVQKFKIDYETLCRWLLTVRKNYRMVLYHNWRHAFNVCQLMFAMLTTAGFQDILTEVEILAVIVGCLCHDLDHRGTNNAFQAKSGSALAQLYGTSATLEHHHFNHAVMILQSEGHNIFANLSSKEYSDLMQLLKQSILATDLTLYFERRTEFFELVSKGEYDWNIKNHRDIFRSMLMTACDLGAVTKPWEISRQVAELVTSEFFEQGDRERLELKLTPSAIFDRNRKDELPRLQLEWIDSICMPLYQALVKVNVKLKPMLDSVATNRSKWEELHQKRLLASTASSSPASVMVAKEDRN
Chain of Transforming growth factor beta-1 proprotein (Homo sapiens) (P01137 279-390 limits assumed): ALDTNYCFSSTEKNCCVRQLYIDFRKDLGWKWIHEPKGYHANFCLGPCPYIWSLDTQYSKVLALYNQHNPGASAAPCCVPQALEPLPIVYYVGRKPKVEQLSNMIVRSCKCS

## CCN(CC)CCO/N=C(\c1ccc(SC)cc1)c1cccc2ccccc12.O=C(O)C(=O)O
Mus musculus [1]
  Activity: Non-toxic
Mus musculus [2]
  Activity: Non-toxic
MCF7 [3]
  EC50: 7.5 µM
MCF7 [4]
  Activity: 13.98%
Vero
  IC50: > 25 µM
In vitro
  selectivity ratio: 16.6
MCF7 [5]
  Activity: >50%

## CCN(CC)CCO/N=C(\c1ccc(SC)cc1)c1cccc2ccccc12
[6]
  inhibition: inactive
[7]
  inhibition: inactive
[8]
  inhibition: inactive
[9]
  inhibition: Active
[10]
  inhibition: Active
MDA-MB-231 [11]
  Activity: Active
[12]
  inhibition: inactive
MCF7 [13]
  inhibition: Active
[14]
  inhibition: inactive
MDA-MB-231 [15]
  Activity: Active
[16]
  inhibition: inactive
MDA-MB-231 [17]
  inhibition: Active
[18]
  inhibition: inactive
MCF7 [19]
  Activity: inactive
MDA-MB-231 [20]
  Activity: Active
[21]
  inhibition: inactive
[22]
  inhibition: inactive
MDA-MB-231 [23]
  inhibition: Active
MCF7 [24]
  inhibition: inactive

From ChEMBL document CHEMBL3352791, “Thioaryl naphthylmethanone oxime ether analogs as novel anticancer agents” (J Med Chem, 2014)
